Measurements: ChEMBL document CHEMBL5724801, “EUbOPEN Chemogenomics Library - Multiplex” (2024)
“And” between values parts separate entries of the source, which are not always exact repeats. Identical values can stand only once.

Tested on: Fibroblast
Assay: Multiplex assay against human fibroblast
Assay type: toxicity, cell-based
Outline: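 At seeding, live cells were stained with Hoechst33342, BioTracker Green Microtubule Cytoskeleton Dye, MitoTracker Red and Annexin V Alexa Fluor 680. After compound addition they were imaged on a CQ1 microscope at 37°C and 5% CO2, and CellPathfinder machine-learning gating sorted them into Hoechst high-intensity objects or normal cells, with normal cells further split into healthy, pyknosed or fragmented nuclei and pyknosed cells into mitotic or apoptotic. Tubulin, mitochondrial-mass and membrane-permeability phenotypes are given as per cents of cells with healthy nuclei.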

[1] = 12 h, 1 µM, compound concentration 1 uM
[2] = 12 h, 10 µM, compound concentration 10 uM
[3] = 24 h, 1 µM, compound concentration 1 uM
[4] = 24 h, 10 µM, compound concentration 10 uM
[5] = 48 h, 1 µM, compound concentration 1 uM
[6] = 48 h, 10 µM, compound concentration 10 uM

SMILES: O=C(O)C(F)(F)F.O=C1NC(=O)/C(=C/c2c[nH]c(=O)c(-c3ccc(N4CCNCC4)nc3)c2)S1
- Population Apoptotic (%) [1]: 11.76% and 21.95%
- Population Fragmented Nuclei (%) [1]: 12.02% and 8.21%
- Population Healthy Nuclei (%) [1]: 60.11% and 70.77%
- Population Hoechst High Intensity Objects (%) [1]: 0%
- Population Membrane Permeable-Phenotype (%) [1]: 3.64% and 0%
- Population Mitochondria Different-Phenotype (%) [1]: 8.18% and 7.25%
- Population Mitotic Cells (%) [1]: 88.24% and 78.05%
- Population Normal (%) [1]: 100%
- Population Pyknosed Nuclei (%) [1]: 27.87% and 21.03%
- Population Tubulin-Different-Phenotype (%) [1]: 8.18% and 12.32%
- Total Cell Count [1]: 183 and 195
- Population Apoptotic (%) [2]: 13.51% and 16.13%
- Population Healthy Nuclei (%) [2]: 62.9% and 80.28%
- Population Hoechst High Intensity Objects (%) [2]: 0%
- Population Membrane Permeable-Phenotype (%) [2]: 5.98% and 3.51%
- Population Mitochondria Different-Phenotype (%) [2]: 4.27% and 11.7%
- Population Mitotic Cells (%) [2]: 86.49% and 83.87%
- Population Normal (%) [2]: 100%
- Population Pyknosed Nuclei (%) [2]: 19.89% and 14.55%
- Total Cell Count [2]: 186 and 213
- Population Apoptotic (%) [3]: 10.42% and 17.86%
- Population Fragmented Nuclei (%) [3]: 12.43% and 7.25%
- Population Healthy Nuclei (%) [3]: 61.62% and 78.24%
- Population Hoechst High Intensity Objects (%) [3]: 0%
- Population Membrane Permeable-Phenotype (%) [3]: 4.39% and 3.97%
- Population Mitochondria Different-Phenotype (%) [3]: 4.39% and 9.27%
- Population Mitotic Cells (%) [3]: 89.58% and 82.14%
- Population Normal (%) [3]: 100%
- Population Pyknosed Nuclei (%) [3]: 25.95% and 14.51%
- Population Tubulin-Different-Phenotype (%) [3]: 10.53% and 16.56%
- Total Cell Count [3]: 185 and 193
- Population Apoptotic (%) [4]: 24.24% and 20.59%
- Population Fragmented Nuclei (%) [4]: 13.83% and 5.22%
- Population Healthy Nuclei (%) [4]: 68.62% and 80%
- Population Hoechst High Intensity Objects (%) [4]: 0%
- Population Membrane Permeable-Phenotype (%) [4]: 3.88% and 1.09%
- Population Mitochondria Different-Phenotype (%) [4]: 4.65% and 6.52%
- Population Mitotic Cells (%) [4]: 75.76% and 79.41%
- Population Normal (%) [4]: 100%
- Population Pyknosed Nuclei (%) [4]: 17.55% and 14.78%
- Population Tubulin-Different-Phenotype (%) [4]: 10.85% and 20.11%
- Total Cell Count [4]: 188 and 230
- Population Apoptotic (%) [5]: 26.32% and 27.27%
- Population Fragmented Nuclei (%) [5]: 10.5% and 6.53%
- Population Healthy Nuclei (%) [5]: 81.51% and 87.94%
- Population Hoechst High Intensity Objects (%) [5]: 0%
- Population Membrane Permeable-Phenotype (%) [5]: 1.03% and 1.71%
- Population Mitochondria Different-Phenotype (%) [5]: 8.76% and 5.71%
- Population Mitotic Cells (%) [5]: 73.68% and 72.73%
- Population Normal (%) [5]: 100%
- Population Pyknosed Nuclei (%) [5]: 7.98% and 5.53%
- Population Tubulin-Different-Phenotype (%) [5]: 6.7% and 18.86%
- Total Cell Count [5]: 238 and 199
- Population Apoptotic (%) [6]: 50% and 55.56%
- Population Fragmented Nuclei (%) [6]: 7.94% and 3.6%
- Population Healthy Nuclei (%) [6]: 88.89% and 92.34%
- Population Hoechst High Intensity Objects (%) [6]: 0%
- Population Membrane Permeable-Phenotype (%) [6]: 1.19% and 1.46%
- Population Mitotic Cells (%) [6]: 50% and 44.44%
- Population Normal (%) [6]: 100%
- Population Pyknosed Nuclei (%) [6]: 3.17% and 4.05%
- Total Cell Count [6]: 189 and 222

SMILES: Cc1nc2ccc(Oc3ccc(F)cc3)cc2c(=O)n1C[C@H]1CCCN(C(C)C)C1.Cl
- Population Apoptotic (%) [1]: 34% and 44%
- Population Fragmented Nuclei (%) [1]: 19% and 24%
- Population Healthy Nuclei (%) [1]: 67% and 47%
- Population Hoechst High Intensity Objects (%) [1]: 5% and 9%
- Population Mitochondria Different-Phenotype (%) [1]: 4% and 8%
- Population Mitotic Cells (%) [1]: 65% and 55%
- Population Normal (%) [1]: 94% and 90%
- Population Pyknosed Nuclei (%) [1]: 13% and 29%
- Population Tubulin-Different-Phenotype (%) [1]: 31% and 70%
- Total Cell Count [1]: 184 and 111
- Population Apoptotic (%) [2]: 53% and 61%
- Population Fragmented Nuclei (%) [2]: 19% and 36%
- Population Healthy Nuclei (%) [2]: 61% and 44%
- Population Hoechst High Intensity Objects (%) [2]: 4% and 3%
- Population Membrane Permeable-Phenotype (%) [2]: 1% and 5%
- Population Mitochondria Different-Phenotype (%) [2]: 22% and 25%
- Population Mitotic Cells (%) [2]: 46% and 38%
- Population Normal (%) [2]: 95% and 96%
- Population Pyknosed Nuclei (%) [2]: 19%
- Population Tubulin-Different-Phenotype (%) [2]: 88% and 80%
- Total Cell Count [2]: 241 and 205
- Population Apoptotic (%) [3]: 66% and 38%
- Population Fragmented Nuclei (%) [3]: 17% and 29%
- Population Healthy Nuclei (%) [3]: 68% and 50%
- Population Hoechst High Intensity Objects (%) [3]: 3% and 7%
- Population Mitochondria Different-Phenotype (%) [3]: 6% and 17%
- Population Mitotic Cells (%) [3]: 33% and 61%
- Population Normal (%) [3]: 96% and 92%
- Population Pyknosed Nuclei (%) [3]: 13% and 20%
- Population Tubulin-Different-Phenotype (%) [3]: 30% and 73%
- Total Cell Count [3]: 186 and 112
- Population Apoptotic (%) [4]: 67% and 54%
- Population Fragmented Nuclei (%) [4]: 27% and 30%
- Population Healthy Nuclei (%) [4]: 58% and 52%
- Population Hoechst High Intensity Objects (%) [4]: 3% and 6%
- Population Membrane Permeable-Phenotype (%) [4]: 0% and 1%
- Population Mitochondria Different-Phenotype (%) [4]: 27% and 29%
- Population Mitotic Cells (%) [4]: 32% and 45%
- Population Normal (%) [4]: 96% and 93%
- Population Pyknosed Nuclei (%) [4]: 13% and 17%
- Population Tubulin-Different-Phenotype (%) [4]: 84% and 87%
- Total Cell Count [4]: 290 and 187
- Population Apoptotic (%) [5]: 66% and 42%
- Population Fragmented Nuclei (%) [5]: 25% and 36%
- Population Healthy Nuclei (%) [5]: 66% and 44%
- Population Hoechst High Intensity Objects (%) [5]: 3% and 5%
- Population Membrane Permeable-Phenotype (%) [5]: 0% and 6%
- Population Mitotic Cells (%) [5]: 33% and 57%
- Population Normal (%) [5]: 96% and 94%
- Population Pyknosed Nuclei (%) [5]: 8% and 19%
- Population Tubulin-Different-Phenotype (%) [5]: 33% and 68%
- Total Cell Count [5]: 184 and 105
- Population Apoptotic (%) [6]: 66% and 68%
- Population Fragmented Nuclei (%) [6]: 23% and 33%
- Population Healthy Nuclei (%) [6]: 65% and 53%
- Population Hoechst High Intensity Objects (%) [6]: 9% and 3%
- Population Membrane Permeable-Phenotype (%) [6]: 0% and 2%
- Population Mitochondria Different-Phenotype (%) [6]: 20% and 19%
- Population Mitotic Cells (%) [6]: 33% and 32%
- Population Normal (%) [6]: 90% and 96%
- Population Pyknosed Nuclei (%) [6]: 10% and 12%
- Population Tubulin-Different-Phenotype (%) [6]: 85%
- Total Cell Count [6]: 290 and 201
